Bioassay records deposited in PubChem by The Scripps Research Institute Molecular Screening Center.
M5 PAM: CHRM5 positive allosteric modulation. CHO-K1 hM5, Fluo-8 calcium, ACh EC20 PAM; 0% = ACh EC20, 100% = ACh EC100. activation, % at 3 µM. 0.3% of 360,000 active;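 active = activation above the run cutoff, the mean activation of all test compounds plus 3 SD, cut at about 18% in these data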
Target sequence (P08912 whole entry, looked up): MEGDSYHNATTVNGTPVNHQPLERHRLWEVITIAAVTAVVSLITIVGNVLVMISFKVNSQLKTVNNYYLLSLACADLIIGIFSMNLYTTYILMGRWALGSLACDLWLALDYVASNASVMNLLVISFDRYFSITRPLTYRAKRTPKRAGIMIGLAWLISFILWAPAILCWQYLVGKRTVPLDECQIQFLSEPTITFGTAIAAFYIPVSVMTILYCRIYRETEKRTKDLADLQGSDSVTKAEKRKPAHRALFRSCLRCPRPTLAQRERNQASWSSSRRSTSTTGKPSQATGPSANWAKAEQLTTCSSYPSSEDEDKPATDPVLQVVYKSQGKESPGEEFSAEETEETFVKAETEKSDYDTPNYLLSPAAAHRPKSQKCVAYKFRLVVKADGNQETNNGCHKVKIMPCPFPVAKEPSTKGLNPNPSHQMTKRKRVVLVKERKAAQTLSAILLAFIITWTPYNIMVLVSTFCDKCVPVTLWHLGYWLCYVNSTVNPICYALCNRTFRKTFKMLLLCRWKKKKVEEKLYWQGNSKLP
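System: CHO-K1 cell line with stable human muscarinic M5 receptor expression | Also added: EC20 acetylcholine as agonist stimulus | Compound: One concentration, 3 µM final (nominal) | Timing: Fluo-8 loading 80 min at 37 °C plus 30 min room temperature | Measured by: Fluo-8 calcium dye fluorescence, kinetic read | Read-out basis: % activation, ACh-normalized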
M4 ag: CHRM4 agonism in calcium assay; P08173; CHO-K1 hM4/Gqi5, Fluo-8 calcium fluorescence; vehicle 0%, full acetylcholine response 100%; activation, % at 3 µM; 0.14% of 360,000 active; AID 624127;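 active = activation above the run mean over all test wells plus 3 SD, cut at about 32% in these data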;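 note: peak over basal fluorescence ratio per well then scaled between controls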
M4 PAM: CHRM4 positive allosteric modulation; activation, % at 3 µM; CHO-K1 hM4/Gqi5, Fluo-8 calcium fluorescence, ACh EC20; 0% = ACh EC20, 100% = maximal ACh; P08173; 0.4% of 360,000 active;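 active = activation above its plate's cutoff, the mean activation of sample wells plus 3 SD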
M5 ag: CHRM5 agonism in calcium assay; AID 624037; CHO-K1 hM5 cells, Fluo-8 calcium fluorescence; 0% DMSO wells, 100% maximal acetylcholine response; activation, % at 3 µM; 0.19% of 360,000 active;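 active = activation above the run's mean over test compounds plus 3 SD, cut at about 23% in these data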;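 note: signal is peak over basal fluorescence ratio across the kinetic read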
CHRM5 antagonist: blocks acetylcholine activation of human M5 receptor. 0.59% of 360,000 active. CHO-hM5 cells, Fluo-8 calcium fluorescence, ACh EC80. inhibition, % at 3 µM;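 active = inhibition above a per-plate cutoff, the mean of that plate's test compounds plus 3 SD, cut at about 27% in these data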
M4 antag: blocks acetylcholine activation of human M4 receptor | 0.73% of 360,000 active | AID 624125 | CHO-hM4 cells, ACh EC80, Fluo-8 calcium fluorescence | P08173 | inhibition, % at 3 µM;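 active = inhibition above its plate's cutoff, the mean inhibition of sample wells plus 3 SD, cut at about 27% in these data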
Numbers stand for hits; 0 = inactive. In the library only some 1.8% were active in any assay of this set; here they are far more common.

SMILES	M5 PAM	M4 ag	M4 PAM	M5 ag	CHRM5 antagonist	M4 antag
CCOc1ccc(/C=N/NC(=O)Cc2cccs2)cc1	0	0	0	0	0	0
CCOC(=O)Nc1nnc(Cc2ccc(Cl)c(Cl)c2)s1	0	0	22	0	0	0
COc1cccc(C2CC(=O)N3CN(c4ccccc4F)CSC3=C2C#N)c1 (configuration not stated)	0	0	0	0	0	0
CCCCOCCCNc1ncnc2c1[nH]c1ccccc12	0	0	0	0	28	31
Cc1ccc(NC(=O)CCC(=O)NNC(=O)COc2ccc([N+](=O)[O-])cc2)cc1C	0	0	18	0	0	0
O=C(COC(=O)C1=COCCO1)Nc1ccccc1	0	0	0	0	0	0
Cc1cc(/C=C2\SC(=S)N(C)C2=O)c(C)n1-c1ccccc1O	0	0	0	0	0	27
CN(CC1CCOCC1)C(=O)CC1C(=O)NCCN1CC(c1ccccc1)c1ccccc1 (configuration not stated)	0	0	0	0	0	0
Cc1occc1C(=O)Nc1ccc(Br)cc1F	29.6	0	0	0	0	0
O=C(CCC1CCCN(C2C3CC4CC(C3)CC2C4)C1)NCc1ccc(F)c(F)c1 (configuration not stated)	0	0	0	0	0	41
OCC1(Cc2ccccc2)CCN(CCCC2CCCC2)CC1	0	0	0	0	0	49
Cc1nc2c(OCc3ccccc3)cccn2c1N(C)C(=O)C1CCCCC1	0	0	0	0	0	0
N#CCCn1cc(/C=N/O)c(-c2ccccc2)n1	0	0	0	0	0	0
CCOC(=O)c1sc2nc(OCc3cccnc3)cc(C)c2c1N	0	0	31.8	0	0	0
COc1cc(C(=O)NCC(=O)N2CCN(S(=O)(=O)c3ccccc3)CC2)cc(OC)c1OC	0	0	0	0	0	0
COc1ccc(S(=O)(=O)N2CCCCC2c2cc(C(=O)NCc3ccccc3)no2)cc1 (configuration not stated)	0	0	0	0	0	0
CC(=O)N1CCN(Cc2nc3cc(NC(=O)c4ccccc4)ccc3n2C)CC1	0	0	0	0	0	0
C=CCC[C@@H](Cc1ccc(F)cc1)C(=O)OC[C@@H]1CCCN1C(=O)[C@H](CC=C)CC(=O)N[C@H](CO)Cc1ccccc1	0	0	0	0	0	0
CCCCCCCCN1C(=O)[C@H](CC(=O)NCCc2ccccc2OC)C[C@@]2(C(=O)OC)CC(C)(C)CC=C12	0	0	0	0	0	0
COc1ccc(OC)c(-c2cc(C(=O)N/N=C/c3ccc(F)cc3)c3ccccc3n2)c1	0	0	0	0	0	0
CCOc1ccccc1CNC(=O)Cn1ccc2cc(S(=O)(=O)N3CCCC3)ccc21	0	0	0	0	0	0
CCOc1cc(NC(=S)NCC2CCCO2)c(OCC)cc1NC(=O)CC(C)C (configuration not stated)	0	0	0	0	0	0
COC(=O)[C@]12CCCCC=C1N(CCc1ccc(OC)c(OC)c1)C(=O)[C@H](CC(=O)N1CCC(c3ccccc3)CC1)C2	0	0	0	0	27.8	0
O=C(COc1ccc(Cl)cc1)Nc1ncc([N+](=O)[O-])s1	0	0	0	0	31.0	0
CC(CCc1ccc(O)cc1)NC(c1ccccc1)c1ccc(Cl)cc1 (configuration not stated)	0	0	0	0	0	0
CCN(CCO)C(=O)C(c1ccccc1)c1ccccc1	0	0	0	0	0	0
CCOC(=O)c1[nH]cnc1C(=O)N1CCN(C(=O)OC(C)(C)C)CC1	0	0	24	0	0	0
O[Si](CCCN1CCCCC1)(c1ccc(F)cc1)C1CCCCC1 (configuration not stated)	0	0	0	0	74.4	90.1
CCc1ccc(CN(C)Cc2nc(-c3cccc(Cl)c3)no2)nc1	0	0	0	0	0	0
COc1ccc(NC(=O)C[C@H]2C(=O)N(Cc3ccccc3)C[C@@H]2CSC)cc1	0	0	0	0	0	0
